Experimental data published in ChEMBL document CHEMBL2046422, “Structure-activity relationship of nonacidic quinazolinone inhibitors of human microsomal prostaglandin synthase 1 (mPGES 1)” (J Med Chem, 2012).

How the values were obtained:
[1] = biological target: T1, Prostaglandin E synthase (Homo sapiens) (UniProt O14684); assay: Inhibition of mPGES-1 derived from IL1beta and TNFalpha stimulated human HeLa cells microsomal fraction using PGH2 as substrate at 1 uM preincubated for 30 mins prior to substrate addition measured after 1 min by LC-MS/MS analysis relative to control
T1 sequence (whole entry): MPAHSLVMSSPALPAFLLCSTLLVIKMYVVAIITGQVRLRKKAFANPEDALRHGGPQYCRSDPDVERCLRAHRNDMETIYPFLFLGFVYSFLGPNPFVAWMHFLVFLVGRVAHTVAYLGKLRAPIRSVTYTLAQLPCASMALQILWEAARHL
Procedure, shortened: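 Microsomes were pelleted by ultracentrifugation and resuspended in buffer with 2.5 mM GSH; protein was measured by Bradford. PGE₂ was read by LC-MS/MS after solid-phase extraction with deuterated standards; n ≥ 3.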

[2] = biological target: T2, Prostaglandin E synthase (Mus musculus) (UniProt Q9JM51); assay: Inhibition of mPGES-1 derived from LPS stimulated mouse RAW264.7 cells microsomal fraction using PGH2 as substrate at 5 uM preincubated for 30 mins prior to substrate addition measured after 1 min by LC-MS/MS analysis relative to control
T2 sequence (whole entry): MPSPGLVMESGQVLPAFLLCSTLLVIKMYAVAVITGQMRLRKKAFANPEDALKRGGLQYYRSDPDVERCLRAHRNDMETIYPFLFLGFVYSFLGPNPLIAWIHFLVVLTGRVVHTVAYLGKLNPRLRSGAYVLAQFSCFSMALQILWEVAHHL
Procedure, shortened: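 Microsomes came from RAW 264.7 cells stimulated with LPS for 16 h. They were prepared by sonication and ultracentrifugation in 0.1 M potassium phosphate, pH 7.4, with GSH and protease inhibitors, and resuspended with 2.5 mM GSH; protein was measured by Bradford. Compound was tested at the stated final concentration. PGE₂ was quantified by LC-MS/MS after solid-phase extraction with PGE₂-d₄/PGD₂-d₄ standards; SEM, n ≥ 3.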

[3] = biological target: T2, Prostaglandin E synthase (Mus musculus); assay: Inhibition of mPGES-1 derived from LPS stimulated mouse NIH3T3 cells microsomal fraction using PGH2 as substrate at 5 uM preincubated for 30 mins prior to substrate addition measured after 1 min by LC-MS/MS analysis relative to control

| Compound | inhibition [1] | inhibition [2] | inhibition [3] |
| --- | --- | --- | --- |
| O=C(Nc1ccc2nc(C3CC3)n(Cc3ccccc3)c(=O)c2c1)c1cccnc1 | < 0% |  |  |
| CCCc1nc2ccc(NC(=O)c3ccccc3F)cc2c(=O)n1Cc1ccc(-c2cccc(Cl)c2)cc1 | 30% |  |  |
| CCCc1nc2ccc(NC(C)=O)cc2c(=O)n1Cc1ccc(-c2cccc(Cl)c2)cc1 | 14.8% |  |  |
| O=C1NC(c2ccccc2Cl)Oc2ccccc21 (configuration not stated) | < 0% |  |  |
| CCCc1nc2ccc(NC(=O)c3ccc(Cl)cc3)cc2c(=O)n1Cc1ccc(-c2cccc(Cl)c2)cc1 | 14.7% |  |  |
| CCCc1nc2ccc(NC(=O)c3c(Cl)cccc3Cl)cc2c(=O)n1Cc1cccc(Cl)c1 | 61.3% |  |  |
| CCCc1nc2ccc(NC(=O)CCc3ccccc3)cc2c(=O)n1Cc1ccc(-c2cccc(Cl)c2)cc1 | 32.7% |  |  |
| CCCCCCC(Sc1nc(Cl)cc(Nc2cccc(C)c2C)n1)C(=O)O (configuration not stated) |  | 66.2% | 62.9% |
| CCCc1nc2ccc(NC(=O)c3ccccc3Cl)cc2c(=O)n1Cc1ccc(-c2ccccc2OC)cc1 | 61.3% |  |  |
| Cc1nc2ccc(NC(=O)c3ccccc3Cl)cc2c(=O)n1Cc1ccc(-c2cccc(Cl)c2)cc1 | 41.9% |  |  |
| O=C(Cn1cnc2ccccc2c1=O)Nc1ccccc1Cl | < 0% |  |  |
